Experimental data from ChEMBL document CHEMBL3870311, “Synthesis and biological evaluation of C1-O-substituted-3-(3-butylamino-2-hydroxy-propoxy)-xanthen-9-one as topoisomerase IIα catalytic inhibitors” (Eur J Med Chem, 2016).
Counter-ions that a name gives are not always drawn. Blank lines part the entries; values can stand above or below the compound they belong to.

Legend:
[1] = target: DNA topoisomerase 2-alpha (Homo sapiens, UniProt P11388); assay: Inhibition of human topoisomerase-2 alpha at 100 uM using supercoiled pBR322 DNA as substrate after 30 mins by agarose gel electrophoresis method relative to control
DNA topoisomerase 2-alpha, sequence (P11388 whole entry): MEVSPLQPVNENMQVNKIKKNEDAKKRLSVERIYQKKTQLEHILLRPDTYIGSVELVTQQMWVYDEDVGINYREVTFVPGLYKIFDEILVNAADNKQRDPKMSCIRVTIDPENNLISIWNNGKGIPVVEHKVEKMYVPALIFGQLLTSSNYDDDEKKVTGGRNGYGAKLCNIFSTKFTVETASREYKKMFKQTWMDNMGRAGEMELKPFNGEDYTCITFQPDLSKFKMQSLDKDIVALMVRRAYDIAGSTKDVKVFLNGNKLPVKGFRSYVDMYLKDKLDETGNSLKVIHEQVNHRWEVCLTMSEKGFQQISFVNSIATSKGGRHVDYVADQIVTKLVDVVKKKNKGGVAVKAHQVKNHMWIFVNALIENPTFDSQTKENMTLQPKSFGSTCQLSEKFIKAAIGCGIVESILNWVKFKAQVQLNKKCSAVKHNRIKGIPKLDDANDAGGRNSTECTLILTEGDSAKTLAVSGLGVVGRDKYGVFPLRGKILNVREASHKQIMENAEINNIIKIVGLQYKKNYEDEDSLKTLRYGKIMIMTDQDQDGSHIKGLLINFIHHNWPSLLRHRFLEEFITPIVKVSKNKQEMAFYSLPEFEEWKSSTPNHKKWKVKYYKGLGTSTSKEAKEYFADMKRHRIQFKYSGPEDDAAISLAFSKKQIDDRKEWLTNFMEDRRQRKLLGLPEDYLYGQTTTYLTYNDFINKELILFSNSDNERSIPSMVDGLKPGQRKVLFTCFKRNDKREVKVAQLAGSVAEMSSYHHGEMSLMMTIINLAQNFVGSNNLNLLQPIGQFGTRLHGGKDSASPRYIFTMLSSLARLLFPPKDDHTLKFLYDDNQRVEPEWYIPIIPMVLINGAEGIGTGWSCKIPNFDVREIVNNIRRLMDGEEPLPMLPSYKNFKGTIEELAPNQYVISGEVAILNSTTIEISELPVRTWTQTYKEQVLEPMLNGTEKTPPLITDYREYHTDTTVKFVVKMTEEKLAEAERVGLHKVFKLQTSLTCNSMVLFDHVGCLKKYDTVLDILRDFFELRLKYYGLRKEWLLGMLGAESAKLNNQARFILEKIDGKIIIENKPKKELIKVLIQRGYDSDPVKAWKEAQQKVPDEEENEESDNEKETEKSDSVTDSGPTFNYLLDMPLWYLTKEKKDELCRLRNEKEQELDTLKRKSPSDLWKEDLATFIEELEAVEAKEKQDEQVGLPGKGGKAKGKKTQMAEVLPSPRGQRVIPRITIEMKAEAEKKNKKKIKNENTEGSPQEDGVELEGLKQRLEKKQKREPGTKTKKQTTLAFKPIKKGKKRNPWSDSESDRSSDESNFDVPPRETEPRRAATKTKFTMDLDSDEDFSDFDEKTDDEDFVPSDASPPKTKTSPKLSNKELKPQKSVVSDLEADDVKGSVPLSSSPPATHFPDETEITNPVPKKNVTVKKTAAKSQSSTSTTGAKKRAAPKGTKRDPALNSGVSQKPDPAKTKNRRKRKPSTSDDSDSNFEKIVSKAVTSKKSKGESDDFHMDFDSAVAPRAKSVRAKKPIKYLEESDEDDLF

[2] = Cytotoxicity against human HCT15 cells assessed as reduction in cell growth after 72 hrs by CCK8 assay; assay type: functional, cell-based; conditions: HCT-15, 72 h
How it was run: (§1)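 Cells (2~4 x 10^4 per well) seeded overnight in media with 10% FBS, 37 °C, 5% CO₂, then exposed to graded compound concentrations for 72 h. CCK-8 solution added for a further 4 h; absorbance read at 450 nm. IC₅₀ from four-parameter logistic fit; adriamycin, etoposide and camptothecin as positive controls.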

[3] = Cytotoxicity against human T47D cells assessed as reduction in cell growth after 72 hrs by CCK8 assay; assay type: functional, cell-based; how it was run: as §1
[4] = Cytotoxicity against human HeLa cells assessed as reduction in cell growth after 72 hrs by CCK8 assay; assay type: functional, cell-based; how it was run: as §1
[5] = Cytotoxicity against human NCI-N87 cells assessed as reduction in cell growth after 72 hrs by CCK8 assay; assay type: functional, cell-based; conditions: NCI-N87, 72 h; how it was run: as §1

inhibition [1]: 3.3%
Structure (SMILES): COc1cccc2c(=O)c3c(OCc4ccccc4)cc(OCC4CO4)cc3oc12 (configuration not stated)
IC50 [2]: 0.34 µM
IC50 [3]: 2.02 µM
IC50 [4]: 1.66 µM
IC50 [5]: 1.75 µM

inhibition [1]: 0%
Structure (SMILES): O=c1c2ccccc2oc2cc(OCC3CO3)cc(OCc3cccc(Cl)c3)c12 (configuration not stated)
IC50 [2]: 1.96 µM
IC50 [3]: 3.3 µM
IC50 [4]: 3.57 µM
IC50 [5]: 1.89 µM

inhibition [1]: 0%
Structure (SMILES): O=c1c2ccccc2oc2cc(OCC3CO3)cc(OCc3cccc(C(F)(F)F)c3)c12 (configuration not stated)
IC50 [2]: 5.08 µM
IC50 [3]: 2.3 µM
IC50 [4]: 4.28 µM
IC50 [5]: 1.36 µM

inhibition [1]: 1.5%
Structure (SMILES): CCCCNCC(O)COc1cc(OC(C)C)c2c(=O)c3ccccc3oc2c1 (configuration not stated)
IC50 [2]: 43.4 µM
IC50 [3]: 4.71 µM
IC50 [4]: 36.6 µM
IC50 [5]: 2.05 µM

inhibition [1]: 0%
Structure (SMILES): CCCCOc1cc(OCC2CO2)cc2oc3ccccc3c(=O)c12 (configuration not stated)
IC50 [2]: 2.45 µM
IC50 [3]: 3.75 µM
IC50 [4]: 1.81 µM
IC50 [5]: 4.55 µM

inhibition [1]: 7.5%
Structure (SMILES): CCCCNCC(O)COc1cc(OC(C)C)c2c(=O)c3cccc(OC)c3oc2c1 (configuration not stated)
IC50 [2]: 9.6 µM
IC50 [3]: 2.67 µM
IC50 [4]: 14.4 µM
IC50 [5]: 0.08 µM

inhibition [1]: 0%
Structure (SMILES): O=c1c2ccccc2oc2cc(OCC3CO3)cc(OCCc3cccc(Cl)c3)c12 (configuration not stated)
IC50 [2]: 4.13 µM
IC50 [3]: 1.36 µM
IC50 [4]: 1.46 µM
IC50 [5]: 3.18 µM

inhibition [1]: 1.7%
Structure (SMILES): COc1cccc2c(=O)c3c(OCc4cccc(Cl)c4)cc(OCC4CO4)cc3oc12 (configuration not stated)
IC50 [2]: 0.17 µM
IC50 [3]: 1.55 µM
IC50 [4]: 1.7 µM
IC50 [5]: 0.95 µM

inhibition [1]: 0%
Structure (SMILES): O=c1c2ccccc2oc2cc(OCC3CO3)cc(OCc3ccccc3)c12 (configuration not stated)
IC50 [2]: 1.5 µM
IC50 [3]: 3.06 µM
IC50 [4]: 1.92 µM
IC50 [5]: 5.07 µM

inhibition [1]: 27.1%
Structure (SMILES): CCCCNCC(O)COc1cc(OCCCC)c2c(=O)c3ccccc3oc2c1 (configuration not stated)
IC50 [2]: 8.61 µM
IC50 [3]: 1.54 µM
IC50 [4]: 2.07 µM
IC50 [5]: 1.63 µM

inhibition [1]: 0%
Structure (SMILES): COc1ccc(COc2cc(OCC3CO3)cc3oc4c(OC)cccc4c(=O)c23)cc1 (configuration not stated)
IC50 [2]: 0.42 µM
IC50 [3]: 7.68 µM
IC50 [4]: 1.74 µM
IC50 [5]: 1.41 µM

inhibition [1]: 0%
Structure (SMILES): COc1cccc(COc2cc(OCC3CO3)cc3oc4c(OC)cccc4c(=O)c23)c1 (configuration not stated)
IC50 [2]: 0.35 µM
IC50 [3]: 4.05 µM
IC50 [4]: 2.43 µM
IC50 [5]: 1.32 µM

inhibition [1]: 0%
Structure (SMILES): COc1cccc2c(=O)c3c(OCCc4cccc(Cl)c4)cc(OCC4CO4)cc3oc12 (configuration not stated)
IC50 [2]: 1.08 µM
IC50 [3]: 2.74 µM
IC50 [4]: 0.47 µM
IC50 [5]: 1.11 µM

inhibition [1]: 10.7%
Structure (SMILES): CCCCNCC(O)COc1cc(OCC)c2c(=O)c3cccc(OC)c3oc2c1 (configuration not stated)
IC50 [2]: 10.6 µM
IC50 [3]: 4.28 µM
IC50 [4]: 23.5 µM
IC50 [5]: 2.24 µM

inhibition [1]: 0.1%
Structure (SMILES): CC(C)Oc1cc(OCC2CO2)cc2oc3ccccc3c(=O)c12 (configuration not stated)
IC50 [2]: 1.63 µM
IC50 [3]: 1.94 µM
IC50 [4]: 1.62 µM
IC50 [5]: 0.29 µM

Structure (SMILES): CC[C@@]1(O)C(=O)OCc2c1cc1n(c2=O)Cc2cc3ccccc3nc2-1 [CAMPTOTHECIN]
IC50 [2]: 0.0014 µM
IC50 [3]: 0.08 µM
IC50 [4]: 0.13 µM
IC50 [5]: 0.6 µM

inhibition [1]: 0%
Structure (SMILES): O=c1c2ccccc2oc2cc(OCC3CO3)cc(OCCc3ccc(Cl)cc3)c12 (configuration not stated)
IC50 [2]: 5.27 µM
IC50 [3]: 0.97 µM
IC50 [4]: 4.91 µM
IC50 [5]: 2.02 µM

inhibition [1]: 5%
Structure (SMILES): CCCCCOc1cc(OCC2CO2)cc2oc3c(OC)cccc3c(=O)c12 (configuration not stated)
IC50 [2]: 0.37 µM
IC50 [3]: 4.57 µM
IC50 [4]: 4.06 µM
IC50 [5]: 1.69 µM

inhibition [1]: 1.5%
Structure (SMILES): COc1cccc2c(=O)c3c(OC(C)C)cc(OCC4CO4)cc3oc12 (configuration not stated)
IC50 [2]: 0.31 µM
IC50 [3]: 1.75 µM
IC50 [4]: 1.87 µM
IC50 [5]: 3.12 µM

Structure (SMILES): COc1cccc2c1C(=O)c1c(O)c3c(c(O)c1C2=O)C[C@@](O)(C(=O)CO)C[C@@H]3O[C@H]1C[C@H](N)[C@H](O)[C@H](C)O1 [DOXORUBICIN HYDROCHLORIDE]
IC50 [3]: 1.42 µM
IC50 [4]: 1.7 µM
IC50 [5]: 0.71 µM
